Assay results as given in ChEMBL document CHEMBL3286105, “Design, synthesis and antifungal activity of novel triazole derivatives containing substituted 1,2,3-triazole-piperdine side chains” (2014).
Converted amounts (≈) assume the structure as drawn.

How the values were obtained:
Type in all cases: functional
Nannizzia gypsea = assay: Antifungal activity against Microsporum gypseum assessed as growth inhibition by serial dilution method
Outline: (§1)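 Compounds were dissolved in DMSO and diluted in growth medium. Incubation was at 28 °C. MIC was the lowest concentration with turbidity at the 80% inhibition threshold relative to the drug-free growth control.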

Candida parapsilosis = assay: Antifungal activity against Candida parapsilosis assessed as growth inhibition after 24 hrs by serial dilution method; conditions: Lodderomyces parapsilosis
Outline: (§2)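 Candida strains were ATCC or clinical isolates. Compounds were dissolved in DMSO and serially diluted in growth medium. Plates were incubated at 35 °C and read at 24 h. MIC was the lowest concentration giving turbidity at […]80% inhibition relative to the growth control.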

Nakaseomyces glabratus = assay: Antifungal activity against Candida glabrata assessed as growth inhibition after 24 hrs by serial dilution method; outline: as §2
Cryptococcus neoformans = assay: Antifungal activity against Cryptococcus neoformans assessed as growth inhibition after 72 hrs by serial dilution method
Outline: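 Compounds were taken up in DMSO and diluted in growth medium. Incubation was at 35 °C with MIC read at 72 h. MIC was the lowest concentration at which turbidity reached the 80% inhibition cutoff against the untreated growth control.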

Candida albicans = assay: Antifungal activity against Candida albicans assessed as growth inhibition after 24 hrs by serial dilution method; outline: as §2
Aspergillus fumigatus = assay: Antifungal activity against Aspergillus fumigatus assessed as growth inhibition after 7 days by serial dilution method; conditions: 168 h
Trichophyton rubrum = assay: Antifungal activity against Trichophyton rubrum assessed as growth inhibition by serial dilution method; outline: as §1

Structure (SMILES)	MIC80 (Nannizzia gypsea) [µg/mL]	MIC80 (Candida parapsilosis) [µg/mL]	MIC80 (Nakaseomyces glabratus) [µg/mL]	MIC80 (Cryptococcus neoformans) [µg/mL]	MIC80 (Candida albicans) [µg/mL]	MIC80 (Aspergillus fumigatus) [µg/mL]	MIC80 (Trichophyton rubrum) [µg/mL]
OC(CN1CCC(n2cc(Cc3ccccc3)nn2)CC1)(Cn1cncn1)c1ccc(F)cc1F (configuration not stated)	4 (≈ 8.34 µM)	1 (≈ 2.09 µM)	1 (≈ 2.09 µM)	0.5 (≈ 1.04 µM)	0.125 (≈ 0.261 µM)	32 (≈ 66.7 µM)	1 (≈ 2.09 µM)
Cc1ccccc1-c1cn(C2CCN(CC(O)(Cn3cncn3)c3ccc(F)cc3F)CC2)nn1 (configuration not stated)	64 (≈ 133 µM)	0.5 (≈ 1.04 µM)	0.5 (≈ 1.04 µM)	0.25 (≈ 0.521 µM)	0.125 (≈ 0.261 µM)	> 64	0.5 (≈ 1.04 µM)
OC(CN1CCC(n2cc(C3CCCC3)nn2)CC1)(Cn1cncn1)c1ccc(F)cc1F (configuration not stated)	64 (≈ 140 µM)	8 (≈ 17.5 µM)	4 (≈ 8.74 µM)	8 (≈ 17.5 µM)	0.5 (≈ 1.09 µM)	> 64	16 (≈ 35 µM)
CCOC(=O)c1cn(C2CCN(CC(O)(Cn3cncn3)c3ccc(F)cc3F)CC2)nn1 (configuration not stated)	> 64	> 64	32 (≈ 69.3 µM)	> 64	8 (≈ 17.3 µM)	> 64	> 64
OC(CN1CCC(n2cc(-c3ccccc3)nn2)CC1)(Cn1cncn1)c1ccc(F)cc1F (configuration not stated)	4 (≈ 8.59 µM)	1 (≈ 2.15 µM)	1 (≈ 2.15 µM)	0.25 (≈ 0.537 µM)	0.125 (≈ 0.269 µM)	> 64	0.5 (≈ 1.07 µM)
CCc1cn(C2CCN(CC(O)(Cn3cncn3)c3ccc(F)cc3F)CC2)nn1 (configuration not stated)	8 (≈ 19.2 µM)	1 (≈ 2.4 µM)	0.5 (≈ 1.2 µM)	1 (≈ 2.4 µM)	0.125 (≈ 0.299 µM)	64 (≈ 153 µM)	1 (≈ 2.4 µM)
COC(=O)CCCc1cn(C2CCN(CC(O)(Cn3cncn3)c3ccc(F)cc3F)CC2)nn1 (configuration not stated)	8 (≈ 16.3 µM)	4 (≈ 8.17 µM)	2 (≈ 4.09 µM)	4 (≈ 8.17 µM)	0.25 (≈ 0.511 µM)	64 (≈ 131 µM)	4 (≈ 8.17 µM)
OCCc1cn(C2CCN(CC(O)(Cn3cncn3)c3ccc(F)cc3F)CC2)nn1 (configuration not stated)	> 64	> 64	16 (≈ 36.9 µM)	> 64	4 (≈ 9.23 µM)	> 64	> 64
CCCc1cn(C2CCN(CC(O)(Cn3cncn3)c3ccc(F)cc3F)CC2)nn1 (configuration not stated)	4 (≈ 9.27 µM)	1 (≈ 2.32 µM)	0.25 (≈ 0.579 µM)	0.5 (≈ 1.16 µM)	0.125 (≈ 0.29 µM)	16 (≈ 37.1 µM)	1 (≈ 2.32 µM)
COCc1cn(C2CCN(CC(O)(Cn3cncn3)c3ccc(F)cc3F)CC2)nn1 (configuration not stated)	2 (≈ 4.61 µM)	0.5 (≈ 1.15 µM)	0.25 (≈ 0.577 µM)	0.25 (≈ 0.577 µM)	0.125 (≈ 0.288 µM)	16 (≈ 36.9 µM)	0.5 (≈ 1.15 µM)
OC(Cn1cncn1)(Cn1cncn1)c1ccc(F)cc1F [FLUCONAZOLE]	32 (≈ 104 µM)	2 (≈ 6.53 µM)	1 (≈ 3.27 µM)	1 (≈ 3.27 µM)	0.25 (≈ 0.816 µM)	> 64	8 (≈ 26.1 µM)
CC(O)c1cn(C2CCN(CC(O)(Cn3cncn3)c3ccc(F)cc3F)CC2)nn1 (configuration not stated)	> 64	> 64	16 (≈ 36.9 µM)	64 (≈ 148 µM)	8 (≈ 18.5 µM)	> 64	> 64
OCc1cn(C2CCN(CC(O)(Cn3cncn3)c3ccc(F)cc3F)CC2)nn1 (configuration not stated)	> 64	> 64	32 (≈ 76.3 µM)	64 (≈ 153 µM)	8 (≈ 19.1 µM)	> 64	> 64
O=C(O)CCCc1cn(C2CCN(CC(O)(Cn3cncn3)c3ccc(F)cc3F)CC2)nn1 (configuration not stated)	32 (≈ 67.3 µM)	8 (≈ 16.8 µM)	4 (≈ 8.41 µM)	4 (≈ 8.41 µM)	0.5 (≈ 1.05 µM)	> 64	4 (≈ 8.41 µM)
COc1cccc(-c2cn(C3CCN(CC(O)(Cn4cncn4)c4ccc(F)cc4F)CC3)nn2)c1 (configuration not stated)	32 (≈ 64.6 µM)	4 (≈ 8.07 µM)	2 (≈ 4.04 µM)	0.125 (≈ 0.252 µM)	0.125 (≈ 0.252 µM)	> 64	4 (≈ 8.07 µM)
OCCCCc1cn(C2CCN(CC(O)(Cn3cncn3)c3ccc(F)cc3F)CC2)nn1 (configuration not stated)	> 64	32 (≈ 69.3 µM)	8 (≈ 17.3 µM)	32 (≈ 69.3 µM)	4 (≈ 8.67 µM)	> 64	64 (≈ 139 µM)
OC(c1ccccc1)c1cn(C2CCN(CC(O)(Cn3cncn3)c3ccc(F)cc3F)CC2)nn1 (configuration not stated)	> 64	8 (≈ 16.1 µM)	8 (≈ 16.1 µM)	32 (≈ 64.6 µM)	2 (≈ 4.04 µM)	16 (≈ 32.3 µM)	32 (≈ 64.6 µM)
O=C(O)c1cn(C2CCN(CC(O)(Cn3cncn3)c3ccc(F)cc3F)CC2)nn1 (configuration not stated)	> 64	64 (≈ 148 µM)	8 (≈ 18.5 µM)	16 (≈ 36.9 µM)	4 (≈ 9.23 µM)	> 64	> 64
OC(CN1CCC(n2cc(-c3cccnc3)nn2)CC1)(Cn1cncn1)c1ccc(F)cc1F (configuration not stated)	16 (≈ 34.3 µM)	1 (≈ 2.14 µM)	1 (≈ 2.14 µM)	0.125 (≈ 0.268 µM)	0.125 (≈ 0.268 µM)	64 (≈ 137 µM)	4 (≈ 8.57 µM)
CCC(C)n1ncn(-c2ccc(N3CCN(c4ccc(OCC5COC(Cn6cncn6)(c6ccc(Cl)cc6Cl)O5)cc4)CC3)cc2)c1=O (configuration not stated) [ITRACONAZOLE]	2 (≈ 2.83 µM)	4 (≈ 5.67 µM)	1 (≈ 1.42 µM)	2 (≈ 2.83 µM)	1 (≈ 1.42 µM)	1 (≈ 1.42 µM)	0.5 (≈ 0.709 µM)
CC(=O)c1ccc(-c2cn(C3CCN(CC(O)(Cn4cncn4)c4ccc(F)cc4F)CC3)nn2)cc1 (configuration not stated)	2 (≈ 3.94 µM)	0.5 (≈ 0.985 µM)	0.5 (≈ 0.985 µM)	0.125 (≈ 0.246 µM)	0.0625 (≈ 0.123 µM)	64 (≈ 126 µM)	1 (≈ 1.97 µM)
CN(C)c1ccc(-c2cn(C3CCN(CC(O)(Cn4cncn4)c4ccc(F)cc4F)CC3)nn2)cc1 (configuration not stated)	4 (≈ 7.87 µM)	2 (≈ 3.93 µM)	2 (≈ 3.93 µM)	1 (≈ 1.97 µM)	0.25 (≈ 0.492 µM)	8 (≈ 15.7 µM)	2 (≈ 3.93 µM)
OC(CN1CCC(n2cc(-c3ccc(Br)cc3)nn2)CC1)(Cn1cncn1)c1ccc(F)cc1F (configuration not stated)	2 (≈ 3.67 µM)	1 (≈ 1.84 µM)	0.5 (≈ 0.918 µM)	0.125 (≈ 0.23 µM)	0.125 (≈ 0.23 µM)	> 64	0.25 (≈ 0.459 µM)
OC(CN1CCC(n2cc(C3CC3)nn2)CC1)(Cn1cncn1)c1ccc(F)cc1F (configuration not stated)	8 (≈ 18.6 µM)	1 (≈ 2.33 µM)	0.25 (≈ 0.582 µM)	1 (≈ 2.33 µM)	0.125 (≈ 0.291 µM)	64 (≈ 149 µM)	2 (≈ 4.66 µM)
OC(CN1CCC(n2cc(-c3ccc(OC(F)(F)F)cc3)nn2)CC1)(Cn1cncn1)c1ccc(F)cc1F (configuration not stated)	4 (≈ 7.28 µM)	2 (≈ 3.64 µM)	0.5 (≈ 0.91 µM)	0.125 (≈ 0.227 µM)	0.0125 (≈ 0.0227 µM)	8 (≈ 14.6 µM)	0.5 (≈ 0.91 µM)
OCCCc1cn(C2CCN(CC(O)(Cn3cncn3)c3ccc(F)cc3F)CC2)nn1 (configuration not stated)	> 64	> 64	16 (≈ 35.8 µM)	> 64	8 (≈ 17.9 µM)	> 64	> 64
